Source: paper PMC7144688 (Cell chemical biology, 2020)
Values belong to the molecule of their own block, whether it stands above or below them.

Experiments:
androgen receptor (AR) = assay: AR-mediated transcription assay in MDA-kb2 cells; type: cell-based, human; conditions: 0.2 nM DHT, 20 h
In short: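 MDA-kb2 cells carrying a stable androgen/glucocorticoid-responsive firefly luciferase reporter were seeded at 20,000 cells/well in Leibovitz's L-15 with 10% charcoal-stripped FBS (0% CO2) and grown to 80% confluence. Cells were co-treated with DHT and graded test compound for 20 h, lysed in Bright-Glo reagent for 4 min at room temperature, and luminescence was read.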

[1] = biological target: Aha1-stimulated Hsp90 (ASH) ATPase activity (Homo sapiens, UniProt O95433+P08238); assay: Aha1-stimulated Hsp90; type: biochemical
[2] = biological target: 6P chaperone complex (Hsp90, Hsp70, Hop, BAG1, Aha1 & Hsp40) refolding of FLuc (Homo sapiens, UniProt O95433+P08238+P0DMV8); assay: In vitro refolding of heat-denatured firefly luciferase by 6P chaperone complex; type: biochemical; conditions: 15 μM
human Hsp90β = human Hsp90β (human, UniProt P08238 1-724); assay: other fluorescence titration
Chain of human Hsp90β (P08238 whole entry): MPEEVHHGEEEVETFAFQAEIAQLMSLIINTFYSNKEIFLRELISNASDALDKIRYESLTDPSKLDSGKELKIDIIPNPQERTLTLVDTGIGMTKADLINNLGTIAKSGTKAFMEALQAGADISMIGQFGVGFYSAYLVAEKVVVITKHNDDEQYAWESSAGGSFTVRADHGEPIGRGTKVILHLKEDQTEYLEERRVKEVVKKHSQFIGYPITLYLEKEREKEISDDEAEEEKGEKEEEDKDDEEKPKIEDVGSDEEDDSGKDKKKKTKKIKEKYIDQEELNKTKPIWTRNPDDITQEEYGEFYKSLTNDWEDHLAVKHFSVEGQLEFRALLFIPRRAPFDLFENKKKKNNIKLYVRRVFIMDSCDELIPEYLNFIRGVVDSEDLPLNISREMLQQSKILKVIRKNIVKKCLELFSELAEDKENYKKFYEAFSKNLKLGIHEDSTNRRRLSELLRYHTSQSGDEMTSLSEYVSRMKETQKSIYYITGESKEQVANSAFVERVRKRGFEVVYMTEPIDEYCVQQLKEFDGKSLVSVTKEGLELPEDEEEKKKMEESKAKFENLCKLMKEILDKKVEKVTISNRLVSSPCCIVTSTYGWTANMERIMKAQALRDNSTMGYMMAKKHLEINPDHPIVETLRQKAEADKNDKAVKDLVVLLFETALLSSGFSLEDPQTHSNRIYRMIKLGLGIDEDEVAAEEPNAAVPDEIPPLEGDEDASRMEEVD

Chain of 6P chaperone complex (Hsp90, Hsp70, Hop, BAG1, Aha1 & Hsp40) refolding of FLuc (O95433 whole entry): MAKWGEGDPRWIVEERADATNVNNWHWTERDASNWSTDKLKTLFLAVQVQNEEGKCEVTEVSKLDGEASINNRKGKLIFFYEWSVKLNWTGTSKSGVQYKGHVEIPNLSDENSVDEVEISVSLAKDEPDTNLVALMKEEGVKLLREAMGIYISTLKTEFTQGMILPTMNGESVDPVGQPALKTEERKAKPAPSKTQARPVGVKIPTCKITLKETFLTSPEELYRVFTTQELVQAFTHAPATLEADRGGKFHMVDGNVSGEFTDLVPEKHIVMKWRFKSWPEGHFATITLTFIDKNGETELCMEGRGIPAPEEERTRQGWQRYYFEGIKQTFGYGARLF
Chain of 6P chaperone complex (Hsp90, Hsp70, Hop, BAG1, Aha1 & Hsp40) refolding of FLuc (P08238 whole entry): as the sequence (P08238 whole entry) above
Chain of 6P chaperone complex (Hsp90, Hsp70, Hop, BAG1, Aha1 & Hsp40) refolding of FLuc (P0DMV8 whole entry): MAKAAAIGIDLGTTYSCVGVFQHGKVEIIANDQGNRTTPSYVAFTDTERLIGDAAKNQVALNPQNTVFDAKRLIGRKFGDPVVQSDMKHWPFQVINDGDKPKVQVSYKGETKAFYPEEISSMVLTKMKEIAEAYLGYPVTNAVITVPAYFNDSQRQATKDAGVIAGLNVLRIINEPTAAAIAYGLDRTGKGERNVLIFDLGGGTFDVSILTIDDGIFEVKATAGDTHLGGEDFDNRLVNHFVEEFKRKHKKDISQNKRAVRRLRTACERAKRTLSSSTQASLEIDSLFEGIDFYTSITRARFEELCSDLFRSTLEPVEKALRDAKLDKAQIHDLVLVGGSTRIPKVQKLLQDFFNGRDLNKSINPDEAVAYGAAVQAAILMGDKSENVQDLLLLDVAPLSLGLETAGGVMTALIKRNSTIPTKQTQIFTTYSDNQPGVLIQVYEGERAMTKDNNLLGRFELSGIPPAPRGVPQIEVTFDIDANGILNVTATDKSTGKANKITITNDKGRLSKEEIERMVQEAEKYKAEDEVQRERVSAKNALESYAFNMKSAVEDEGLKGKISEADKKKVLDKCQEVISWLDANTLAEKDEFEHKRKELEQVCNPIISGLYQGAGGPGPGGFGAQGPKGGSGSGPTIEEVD
Chain of Aha1-stimulated Hsp90 (ASH) ATPase activity (O95433 whole entry): as the sequence (O95433 whole entry) above
Chain of Aha1-stimulated Hsp90 (ASH) ATPase activity (P08238 whole entry): as the sequence (P08238 whole entry) above

Molecule: C=CCNC1=C2C[C@@H](C)C[C@H](OC)[C@H](O)[C@@H](C)/C=C(\C)[C@H](OC(N)=O)[C@@H](OC)/C=C\C=C(/C)C(=O)NC(=CC1=O)C2=O [17-AAG]
IC50 of AR-dependent luciferase expression (androgen receptor (AR)): better than that of the Hsp90i 17-AAG

Molecule: COC1=C2C[C@@H](C)C[C@H](OC)[C@H](O)[C@@H](C)/C=C(\C)[C@H](OC(N)=O)[C@@H](OC)/C=C\C=C(/C)C(=O)NC(=CC1=O)C2=O [GA, geldanamycin]
activity in ASH assay (screen) [1]: failed to completely inhibit the ASH activity
reduction in FLuc refolding [2]: 25%

Next, values leading:

effect on FLuc refolding [2]: completely block
Molecule: CCn1c(=O)/c(=C2\Sc3cc(Cl)ccc3N2C)s/c1=C\c1scc[n+]1Cc1ccccc1.[Cl-] [JG98]

IC50 of AR-dependent luciferase expression (androgen receptor (AR)): similar
Molecule: O=C(Nc1cccc(Cl)c1Cl)C1CCCCC1 [MJC13]

binding result (human Hsp90β): binds
B1: acrylodan-labeled CTD of Aha1 (domain or fragment, human, UniProt O95433 164-338, looked up)
chain: ILPTMNGESVDPVGQPALKTEERKAKPAPSKTQARPVGVKIPTCKITLKETFLTSPEELYRVFTTQELVQAFTHAPATLEADRGGKFHMVDGNVSGEFTDLVPEKHIVMKWRFKSWPEGHFATITLTFIDKNGETELCMEGRGIPAPEEERTRQGWQRYYFEGIKQTFGYGARLF
modifications: acrylodan on cysteine residues
